# Legend:
# H9 [1] = experiment: Anti-HIV activity against acutely infected H9 lymphocytes. Activity expressed as concentration of compound able to suppress HIV replication by 50%.; assay type: functional, cell-based; settings: Homo sapiens
# Outline: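 H9 cells (RPMI 1640, 10% FCS, L-glutamine, 37 °C, 5% CO2, log phase) infected 1 h with HIV-1 IIIB at MOI 0.1-0.01, washed and plated at 4 × 10^5 cells/mL with DMSO-dissolved samples (screen 100, 20, 4, 0.8 µg/mL final, further dilutions for actives). After 4 days, supernatant p24 was measured by antigen-capture ELISA against a standard curve. EC50 is 50% suppression of replication; at least two experiments averaged.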
# [2] = Therapeutic Index is the […] of the IC50 to that of EC50; assay type: cell-based; settings: human, H9 cells; read-out: TI
# H9 [3] = experiment: Anti-HIV activity against acutely infected H9 lymphocytes. Activity expressed as concentration of compound toxic to 50% of mock-infected H9 cells.; assay type: functional, cell-based; settings: Homo sapiens
# Outline: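 Uninfected H9 cells were exposed to DMSO-dissolved samples (screen 100, 20, 4, 0.8 µg/mL final) for 4 days at 37 °C, 5% CO2. Remaining cells were counted with a counter against medium-only controls. IC50 is the concentration toxic to 50% of mock-infected cells; at least two experiments averaged.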
# H9 [4] = experiment: Anti-HIV activity was measured in […] by MAGI assay; assay type: functional, cell-based; settings: Homo sapiens
# Outline: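 HeLa-CD4/β-gal cells were plated at 10 000/well in DMEM with G418 500 µg/mL and hygromycin 250 µg/mL for 1 day. They were then infected with virus dilutions in the presence of varying drug for 2 days at 37 °C. Cells were fixed (1% formaldehyde, 0.2% glutaraldehyde) and stained with X-gal 0.4 mg/mL. Blue cells were counted, and EC50 was taken as a 50% reduction in infected cells.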
SMILES,EC50 (H9 [1]) [µM],EC50 (H9 [4]) [µM],selectivity ratio [2],IC50 (H9 [3]) [µM]
CC(C)[C@@H]1CC[C@]2(COC(=O)CCCC(=O)O)CC[C@]3(C)[C@H](CC[C@@H]4[C@@]5(C)CC[C@H](OC(=O)CCCC(=O)O)C(C)(C)[C@@H]5CC[C@]43C)[C@@H]12,1.6,–,17,26.3
C=C(C)[C@@H]1CC[C@]2(COC(=O)C34CC5CC(CC(C5)C3)C4)CC[C@]3(C)[C@H](CC[C@@H]4[C@@]5(C)CC[C@H](OC(=O)CC(C)(C)CC(=O)O)C(C)(C)[C@@H]5CC[C@]43C)[C@@H]12,2.98,–,> 44.8,> 134
C=C(C)[C@@H]1CC[C@]2(C=O)CC[C@]3(C)[C@H](CC[C@@H]4[C@@]5(C)CCC(=O)C(C)(C)[C@@H]5CC[C@]43C)[C@@H]12 [BETULONAL],45.6,–,1.1,49
C=C(C)[C@@H]1CC[C@]2(COC(C)=O)CC[C@]3(C)[C@H](CC[C@@H]4[C@@]5(C)CC[C@H](OC(C)=O)C(C)(C)[C@@H]5CC[C@]43C)[C@@H]12 [BETULIN DIACETATE],> 190,–,< 1,> 190
Cc1cn([C@H]2C[C@H](N=[N+]=[N-])[C@@H](CO)O2)c(=O)[nH]c1=O [ZIDOVUDINE],–,0.037,–,–
C=C(COC(=O)CC1(CC(=O)O)CCCC1)[C@@H]1CC[C@]2(COC(=O)CC3(CC(=O)O)CCCC3)CC[C@]3(C)[C@H](CC[C@@H]4[C@@]5(C)CC[C@H](OC(=O)CC6(CC(=O)O)CCCC6)C(C)(C)[C@@H]5CC[C@]43C)[C@@H]12,0.0054,–,1190,6.99
C=C(COC(=O)CC(C)(C)CC(=O)O)[C@@H]1CC[C@]2(COC(=O)CC(C)(C)CC(=O)O)CC[C@]3(C)[C@H](CC[C@@H]4[C@@]5(C)CC[C@H](OC(=O)CC(C)(C)CC(=O)O)C(C)(C)[C@@H]5CC[C@]43C)[C@@H]12,0.045,–,389,17.5

# More lines, main results first:
EC50 (H9 [1]) [µM],EC50 (H9 [4]) [µM],SMILES,selectivity ratio [2],IC50 (H9 [3]) [µM]
3.8,–,C=C(C)[C@@H]1CC[C@]2(COC(=O)CCCC(=O)O)CC[C@]3(C)[C@H](CC[C@@H]4[C@@]5(C)CC[C@H](OC(=O)CCCC(=O)O)C(C)(C)[C@@H]5CC[C@]43C)[C@@H]12,6.8,25.8
4.7,–,CC(C)[C@@H]1CC[C@]2(COC(=O)CCC(=O)O)CC[C@]3(C)[C@H](CC[C@@H]4[C@@]5(C)CC[C@H](OC(=O)CCC(=O)O)C(C)(C)[C@@H]5CC[C@]43C)[C@@H]12,6.2,28.8
0.0039,–,C=C(C)[C@@H]1CC[C@]2(COC(=O)CC(C)CC(=O)O)CC[C@]3(C)[C@H](CC[C@@H]4[C@@]5(C)CC[C@H](OC(=O)CC(C)CC(=O)O)C(C)(C)[C@@H]5CC[C@]43C)[C@@H]12 (stereo partly drawn),5310,20.7
